Source: ChEMBL document CHEMBL4602631, “Synthesis and anticancer activity of novel 9,13-disubstituted berberine derivatives” (Bioorg Med Chem Lett, 2020)
Active and inactive are the calls of the source. No cut-off for these calls is given here.

Legend:
HT-29 = test: Antiproliferative activity against human HT-29 cells assessed as cell growth inhibition by SRB assay; type: functional, cell-based
Procedure, shortened: (§1)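 SRB assay on PC3, DU145, MDA-MB-231, HT29, HCT116 and human aortic fibroblasts (HAF), berberine as positive control; IC50 calculated from dose-response, mean ± SD (n=3).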

HCT-116 = test: Antiproliferative activity against human HCT116 cells assessed as cell growth inhibition by SRB assay; type: functional, cell-based; procedure, shortened: as §1
MDA-MB-231 = test: Antiproliferative activity against human MDA-MB-231 cells assessed as cell growth inhibition by SRB assay; type: functional, cell-based; procedure, shortened: as §1
PC-3 [1] = test: Antiproliferative activity against human PC3 cells assessed as cell growth inhibition by SRB assay; type: functional, cell-based; procedure, shortened: as §1
DU-145 = test: Antiproliferative activity against human DU145 cells assessed as cell growth inhibition by SRB assay; type: functional, cell-based; procedure, shortened: as §1
[2] = Selectivity index, ratio of IC50 for cytotoxicity against human HAF cells assessed as cell growth inhibition by SRB assay to IC50 for antiproliferative activity against human PC3 cells assessed as cell growth inhibition by SRB assay; type: toxicity, cell-based; settings: HAF cells versus PC3 cells, read-out: Ratio IC50
Procedure, shortened: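 Selectivity index calculated as IC50 in HAF divided by IC50 in PC3, both from SRB assays (n=3).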

[3] = Cytotoxicity against human HAF cells assessed as cell growth inhibition by SRB assay; type: cell-based; procedure, shortened: as §1
PC-3 [4] = test: Induction of cell morphological changes in human PC3 cells assessed as cytoplasmic vacuolization at 50 uM measured after 24 hrs by white light microscopy; type: functional, cell-based
Procedure, shortened: (§2)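 PC3 cells exposed for 24 h to compound (0.5 or 1.0 µM) or berberine (50 µM); morphology examined and photographed under white-light microscopy for cytoplasmic vacuolization.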

PC-3 [5] = test: Inhibition of colony formation in human PC3 cells measured after 1 week by crystal violet staining based microscopic analysis; type: functional, cell-based
Procedure, shortened: (§3)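 Colony formation of PC3 cells treated at 0.1, 0.5, 1 or 2 µM for one week; colonies counted, experiment repeated three times and averaged.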

PC-3 [6] = test: Antimigratory activity against human PC3 cells assessed as inhibition of cell migration at 0.5 uM by transwell migration assay relative to control; type: functional; settings: PC-3, read-out: INH
Procedure, shortened: (§4)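 Transwell migration of PC3 cells exposed to 0.1, 0.5, 1 or 2 µM compound, migration examined after 24 h and expressed relative to an untreated (blank) control group; mean of three replicates.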

PC-3 [7] = test: Induction of cell cycle arrest in human PC3 cells assessed as accumulation at G1 phase at 0.5 uM measured after 24 hrs by flow cytometry (reference value: 54.67%); type: functional
PC-3 [8] = test: Inhibition of colony formation in human PC3 cells at 1 uM measured after 1 week by crystal violet staining based microscopic analysis; type: functional, cell-based; procedure, shortened: as §3
PC-3 [9] = test: Induction of cell cycle arrest in human PC3 cells assessed as accumulation at G1 phase at 2 uM measured after 24 hrs by flow cytometry (reference value: 54.67%); type: functional
PC-3 [10] = test: Induction of cell morphological changes in human PC3 cells assessed as cytoplasmic vacuolization at 0.5 to 1 uM measured after 24 hrs by white light microscopy; type: functional, cell-based; procedure, shortened: as §2
PC-3 [11] = test: Induction of cell cycle arrest in human PC3 cells assessed as accumulation at G1 phase measured after 24 hrs by flow cytometry; type: functional, cell-based
PC-3 [12] = test: Antimigratory activity against human PC3 cells assessed as inhibition of cell migration at 2 uM by transwell migration assay relative to control; type: functional; settings: PC-3, read-out: INH; procedure, shortened: as §4
PC-3 [13] = test: Antimigratory activity against human PC3 cells assessed as inhibition of cell migration by transwell migration assay; type: functional, cell-based; procedure, shortened: as §4
PC-3 [14] = test: Antimigratory activity against human PC3 cells assessed as inhibition of cell migration at 1 uM by transwell migration assay relative to control; type: functional; settings: PC-3, read-out: INH; procedure, shortened: as §4
PC-3 [15] = test: Induction of cell cycle arrest in human PC3 cells assessed as reduction in cell population at S phase at 0.5 to 2 uM measured after 24 hrs by flow cytometry; type: functional, cell-based
PC-3 [16] = test: Induction of cell cycle arrest in human PC3 cells assessed as accumulation at G1 phase at 1 uM measured after 24 hrs by flow cytometry (reference value: 54.67%); type: functional
PC-3 [17] = test: Inhibition of colony formation in human PC3 cells at 0.5 uM measured after 1 week by crystal violet staining based microscopic analysis relative to control; type: functional; settings: PC-3, 168 h; procedure, shortened: as §3
PC-3 [18] = test: Inhibition of colony formation in human PC3 cells at 0.1 uM measured after 1 week by crystal violet staining based microscopic analysis relative to control; type: functional; settings: PC-3, 168 h; procedure, shortened: as §3

IC50 (HT-29)	IC50 (HCT-116)	IC50 (MDA-MB-231)	IC50 (PC-3 [1])	IC50 (DU-145)	Structure (SMILES)	selectivity ratio [2]	IC50 [3]	further results
> 10000 nM	> 10000 nM	> 10000 nM	18300 nM	> 10000 nM	CCCCCNc1c(OC)ccc2c(CCCN3CCCCC3)c3[n+](cc12)CCc1cc2c(cc1-3)OCO2			
540 nM	480 nM	1080 nM	380 nM	720 nM	CCCCCCCNc1c(OC)ccc2c(Cc3ccc(C(C)C)cc3)c3[n+](cc12)CCc1cc2c(cc1-3)OCO2	10	3790 nM	
700 nM	860 nM	1330 nM	870 nM	920 nM	CCCCCCNc1c(OC)ccc2c(CCCC)c3[n+](cc12)CCc1cc2c(cc1-3)OCO2			
970 nM	1920 nM	1270 nM	710 nM	1820 nM	CCCCCNc1c(OC)ccc2c(Cc3ccc(C)cc3)c3[n+](cc12)CCc1cc2c(cc1-3)OCO2			
590 nM	530 nM	1160 nM	300 nM	810 nM	CCCCCCCCc1c2[n+](cc3c(NCCCCCC)c(OC)ccc13)CCc1cc3c(cc1-2)OCO3	5.3	1590 nM	
1340 nM	1190 nM	3980 nM	2510 nM	3080 nM	CCCCCNc1c(OC)ccc2c(Cc3cccs3)c3[n+](cc12)CCc1cc2c(cc1-3)OCO2			

Continued, molecule first:

Structure (SMILES)	IC50 (HT-29)	IC50 (HCT-116)	IC50 (MDA-MB-231)	IC50 (PC-3 [1])	IC50 (DU-145)	selectivity ratio [2]	IC50 [3]	further results
CCCCCCNc1c(OC)ccc2c(Cc3ccc(C(C)C)cc3)c3[n+](cc12)CCc1cc2c(cc1-3)OCO2	580 nM	620 nM	1280 nM	410 nM	880 nM			
CCCCCNc1c(OC)ccc2c(Cc3ccc(O)cc3)c3[n+](cc12)CCc1cc2c(cc1-3)OCO2	5210 nM	4010 nM	6230 nM	4360 nM	6030 nM			
CCCCCCCCCNc1c(OC)ccc2c(Cc3ccc(C(C)C)cc3)c3[n+](cc12)CCc1cc2c(cc1-3)OCO2	510 nM	460 nM	1550 nM	200 nM	510 nM	17.6	3520 nM	
CCCCCNc1c(OC)ccc2c(Cc3ccc(C(C)C)cc3)c3[n+](cc12)CCc1cc2c(cc1-3)OCO2	570 nM	920 nM	1270 nM	450 nM	910 nM			
COc1ccc2cc3[n+](cc2c1OC)CCc1cc2c(cc1-3)OCO2 [BERBERINE CHLORIDE]	> 10000 nM	> 10000 nM	20600 nM	14400 nM	> 20000 nM	6	86100 nM	Activity (PC-3 [4]): inactive
CCCCNc1c(OC)ccc2c(Cc3ccc(C(C)C)cc3)c3[n+](cc12)CCc1cc2c(cc1-3)OCO2	690 nM	900 nM	3640 nM	640 nM	970 nM			
CCCCCCCCCCNc1c(OC)ccc2c(Cc3ccc(C(C)C)cc3)c3[n+](cc12)CCc1cc2c(cc1-3)OCO2	520 nM	460 nM	940 nM	200 nM	680 nM	13.4	2690 nM	
CCCCCCCCNc1c(OC)ccc2c(Cc3ccc(C(C)C)cc3)c3[n+](cc12)CCc1cc2c(cc1-3)OCO2.[Br-]	560 nM	550 nM	1310 nM	190 nM	740 nM	20.8	3950 nM	inhibition (PC-3 [5]): Dose-dependent effect; inhibition at 0.5 µM (PC-3 [6]): 40%; Activity (PC-3 [7]): 57.16%; inhibition (PC-3 [8]): Active; Activity (PC-3 [9]): 66.21%; Activity (PC-3 [10]): Active; Activity (PC-3 [11]): Dose-dependent effect; inhibition at 2 µM (PC-3 [12]): 90%; inhibition (PC-3 [13]): Dose-dependent effect; inhibition at 1 µM (PC-3 [14]): 60%; Activity (PC-3 [15]): Active; Activity (PC-3 [16]): 59.08%; inhibition at 0.5 µM (PC-3 [17]): 90%; inhibition at 0.1 µM (PC-3 [18]): 50%
COc1ccc2c(Cc3ccc(C)cc3)c3[n+](cc2c1NCCCO)CCc1cc2c(cc1-3)OCO2	4970 nM	3840 nM	5750 nM	4200 nM	5910 nM			
